Holding throughout (details): Cell membrane
The target in assay [1] is Adenosine receptor A2a (Homo sapiens) (UniProt P29274). Put plainly: Displacement of [3H]ZM2421385 from adenosine A2A receptor expressed in human HeLa cell membranes at 1 uM incubated for 30 mins by scintillation counting method.
The target in assay [2] is T1, Adenosine receptor A1 (Homo sapiens) (UniProt P30542).
T1 sequence (whole entry): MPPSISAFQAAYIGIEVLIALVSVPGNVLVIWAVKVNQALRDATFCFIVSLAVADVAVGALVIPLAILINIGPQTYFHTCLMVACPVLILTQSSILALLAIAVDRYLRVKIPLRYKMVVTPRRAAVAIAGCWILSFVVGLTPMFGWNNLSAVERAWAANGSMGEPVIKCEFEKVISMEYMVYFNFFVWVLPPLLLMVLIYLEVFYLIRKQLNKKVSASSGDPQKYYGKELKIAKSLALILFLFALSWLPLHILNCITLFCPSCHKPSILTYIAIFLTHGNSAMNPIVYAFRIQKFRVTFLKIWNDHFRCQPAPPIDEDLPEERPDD
Put plainly: Displacement of [3H]DPCPX from human adenosine A1 receptor expressed in CHO cell membranes at 1 uM incubated for 60 mins by scintillation counting method.

Assay [3] addresses T2, Adenosine receptor A3 (Homo sapiens) (UniProt P0DMS8).
T2 sequence (whole entry): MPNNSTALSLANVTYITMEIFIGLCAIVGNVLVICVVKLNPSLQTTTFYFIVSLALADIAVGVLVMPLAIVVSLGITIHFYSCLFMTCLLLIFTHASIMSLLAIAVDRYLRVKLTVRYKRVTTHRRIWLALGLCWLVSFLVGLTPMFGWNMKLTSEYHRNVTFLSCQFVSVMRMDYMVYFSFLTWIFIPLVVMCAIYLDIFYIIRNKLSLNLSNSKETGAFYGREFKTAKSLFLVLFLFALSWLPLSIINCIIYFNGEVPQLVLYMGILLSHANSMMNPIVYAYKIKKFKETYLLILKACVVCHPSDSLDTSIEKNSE
Put plainly: Displacement of [3H]NECA from adenosine A3 receptor expressed in human HeLa cell membranes at 1 uM incubated for 180 mins by scintillation counting method. The gist of the method:
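hA3AR in HeLa membranes (3 pmol/mg protein) with 10 nM [3H]NECA (KD 8.7 nM); nonspecific binding with 100 μM R-PIA; incubated 180 min at 25 °C, washed, filtered, radioactivity counted.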
Background: Displacement assays read how much labelled ligand stays bound in the presence of the test substance.

The target of assay [4] is T3, Adenosine receptor A2b (Homo sapiens) (UniProt P29275).
T3 sequence (whole entry): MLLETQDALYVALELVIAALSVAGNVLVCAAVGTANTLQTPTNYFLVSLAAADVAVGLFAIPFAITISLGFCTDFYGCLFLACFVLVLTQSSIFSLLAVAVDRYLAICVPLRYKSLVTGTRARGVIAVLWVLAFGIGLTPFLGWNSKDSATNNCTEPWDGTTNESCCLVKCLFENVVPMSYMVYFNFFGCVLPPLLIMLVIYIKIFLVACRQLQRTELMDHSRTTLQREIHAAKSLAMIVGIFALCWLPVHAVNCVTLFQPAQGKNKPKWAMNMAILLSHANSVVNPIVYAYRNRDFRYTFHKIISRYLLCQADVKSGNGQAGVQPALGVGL
Put plainly: Displacement of [3H]DPCPX from human adenosine A2B receptor expressed in HEK293 cell membranes at 1 uM incubated for 30 mins by scintillation counting method.

In ChEMBL document CHEMBL4765483 (J Med Chem, 2021) one finds inhibition data, which are given here for 32 compounds.

The inhibition is the drop in the measured response relative to a control, in per cent. Read a low inhibition as a weak effect.

Sequence of Adenosine receptor A2a (Homo sapiens) (P29274 whole entry): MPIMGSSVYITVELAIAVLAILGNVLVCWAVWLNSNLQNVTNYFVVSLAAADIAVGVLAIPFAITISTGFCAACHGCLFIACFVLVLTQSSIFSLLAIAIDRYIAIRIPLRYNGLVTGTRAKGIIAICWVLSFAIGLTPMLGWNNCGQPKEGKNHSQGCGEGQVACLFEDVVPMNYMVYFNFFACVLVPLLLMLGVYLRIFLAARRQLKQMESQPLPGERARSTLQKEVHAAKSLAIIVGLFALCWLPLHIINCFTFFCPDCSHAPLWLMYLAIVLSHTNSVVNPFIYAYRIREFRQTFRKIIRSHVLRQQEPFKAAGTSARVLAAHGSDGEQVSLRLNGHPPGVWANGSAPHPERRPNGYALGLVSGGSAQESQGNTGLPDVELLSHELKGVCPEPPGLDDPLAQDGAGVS

With `CC(=O)C1=C(C)NC(=O)NC1c1cccs1` (racemic), the inhibition in assay [1] came out at 2%; in assay [2] it was 11%; in assay [3], 3%; in assay [4], 2%.

As for `CC(=O)C1=C(C)NC(=O)NC1c1ccoc1` (racemic), the inhibition in assay [1] worked out at 1%; in assay [2], 6%; in assay [3], 2%; in assay [4], 15%.

For the compound `CC(=O)C1=C(C)NC(=O)NC1c1ccsc1` (racemic), the inhibition in assay [1] worked out at 1%; in assay [2] it was 9%; in assay [3], 1%; in assay [4], 24%.

With `CC1=C(C(=O)C2CC2)C(c2cccs2)NC(=O)N1` (racemic), the inhibition was determined as 1% in assay [1], 1% in assay [2], 15% in assay [3] and 1% in assay [4].

As for `CC1=C(C(=O)C2CC2)C(c2ccoc2)NC(=O)N1` (racemic), the inhibition in assay [1] stood at 1%; in assay [2] it was 1%; in assay [3] it was 16%; in assay [4] it was 10%.

Turning to `CC1=C(C(=O)C2CC2)C(c2ccsc2)NC(=O)N1` (racemic), the inhibition came out at 4% in assay [1], 2% in assay [2], 1% in assay [3] and 1% in assay [4].

Take `CC1=C(C(=O)CC(C)C)C(c2cccs2)NC(=O)N1` (racemic): the inhibition in assay [1] is 1%; in assay [2], 19%; in assay [3], 18%; in assay [4] (filed as antagonist), 43%.

Regarding `CC1=C(C(=O)NC(C)C)C(c2ccco2)NC(=O)N1` (racemic), the inhibition in assay [1] came out at 1%; in assay [2], 3%; in assay [3] it was 4%; in assay [4], 2%.

On to `CC1=C(C(=O)NC(C)C)C(c2ccoc2)NC(=O)N1` (racemic), for which the inhibition in assay [1] amounted to 1%; in assay [2] it was 1%; in assay [3], 3%; in assay [4], 3%.

As to `CC1=C(C(=O)OC(C)(C)C)C(c2ccco2)NC(=O)N1C` (racemic), the inhibition in assay [1] is 20%; in assay [2], 44%; in assay [3], 54%; in assay [4], 26%.

Turning to `CC1=C(C(=O)OC(C)(C)C)C(c2cccs2)NC(=O)N1C` (racemic), the inhibition stood at 12% in assay [1], 18% in assay [2], 22% in assay [3] and 24% in assay [4].

In the case of `CC1=C(C(=O)OC(C)(C)C)C(c2ccoc2)NC(=O)N1C` (racemic), the inhibition in assay [1] worked out at 16%; in assay [2], 21%; in assay [3], 12%; in assay [4], 16%.

As to `CC1=C(C(=O)OC(C)(C)C)C(c2ccsc2)NC(=O)N1C` (racemic), the inhibition in assay [1] is 1%; in assay [2] it was 18%; in assay [3] it was 14%; in assay [4], 35%.

Take `CC1=C(C(=O)OCC(C)C)C(c2cccs2)NC(=O)N1C` (racemic): the inhibition in assay [1] is 1%; in assay [2], 9%; in assay [3], 5%; in assay [4], 2%.

Take `CC1=C(C(=O)OCC(C)C)C(c2ccoc2)NC(=O)N1C` (racemic): the inhibition turned out to be 4% in assay [1], 4% in assay [2], 16% in assay [3] and 1% in assay [4].

On to `CC1=C(C(=O)OCC(C)C)C(c2ccsc2)NC(=O)N1C` (racemic), for which the inhibition came out at 2% in assay [1], 8% in assay [2], 4% in assay [3] and 1% in assay [4].

Take `CC1=C(C(=O)OCc2ccccc2)C(c2cccs2)NC(=O)N1C` (racemic): the inhibition in assay [1] came out at 3%; in assay [2] it was 50%; in assay [3] it was 18%; in assay [4] (filed as antagonist) it was 50%.

With `CC1=C(C(=O)OCc2ccccc2)C(c2ccoc2)NC(=O)N1C` (racemic), the inhibition came out at 37% in assay [1], 51% in assay [2], 25% in assay [3] and 49% in assay [4] (filed as antagonist).

In the case of `CC1=C(C(N)=O)C(c2ccoc2)NC(=O)N1` (racemic), the inhibition in assay [1] was 3%; in assay [2], 1%; in assay [3], 2%; in assay [4] it was 6%.

Consider `CCCC(=O)C1=C(C)NC(=O)NC1c1cccs1` (racemic), for which the inhibition in assay [1] is 23%; in assay [2], 2%; in assay [3], 2%; in assay [4] it was 9%.

As for `CCCC(=O)C1=C(C)NC(=O)NC1c1ccoc1` (racemic), the inhibition worked out at 2% in assay [1], 1% in assay [2], 2% in assay [3] and 22% in assay [4].

With `CCCC(=O)C1=C(C)NC(=O)NC1c1ccsc1` (racemic), the inhibition in assay [1] amounted to 11%; in assay [2], 6%; in assay [3], 1%; in assay [4] it was 9%.

As to `CCCOC(=O)C1=C(C)N(C)C(=O)NC1c1cccs1` (racemic), the inhibition is 1% in assay [1], 9% in assay [2], 4% in assay [3] and 1% in assay [4].

With `CCCOC(=O)C1=C(C)N(C)C(=O)NC1c1ccoc1` (racemic), the inhibition in assay [1] is 1%; in assay [2] it was 1%; in assay [3] it was 16%; in assay [4], 2%.

As for `CCCOC(=O)C1=C(C)N(C)C(=O)NC1c1ccsc1` (racemic), the inhibition turned out to be 3% in assay [1], 2% in assay [2], 11% in assay [3] and 1% in assay [4].

For `CCN(CC)C(=O)C1=C(C)NC(=O)NC1c1ccco1` (racemic), the inhibition is 9% in assay [1], 11% in assay [2], 19% in assay [3] and 31% in assay [4].

`CCN(CC)C(=O)C1=C(C)NC(=O)NC1c1ccoc1` (racemic): the inhibition in assay [1] amounted to 6%; in assay [2] it was 15%; in assay [3] it was 37%; in assay [4] it was 12%.

With `CCNC(=O)C1=C(C)NC(=O)NC1c1ccco1` (racemic), the inhibition in assay [1] came to 1%; in assay [2] it was 2%; in assay [3], 3%; in assay [4] it was 1%.

For `CCNC(=O)C1=C(C)NC(=O)NC1c1ccoc1` (racemic), the inhibition in assay [1] turned out to be 2%; in assay [2], 1%; in assay [3], 1%; in assay [4], 2%.

On to `COC(=O)C1=C(C)N(C)C(=O)NC1c1cccs1` (racemic), for which the inhibition in assay [1] came to 49%; in assay [2], 30%; in assay [3], 15%; in assay [4] it was 17%.

As to `COC(=O)C1=C(C)N(C)C(=O)NC1c1ccoc1` (racemic), the inhibition in assay [1] came out at 5%; in assay [2], 15%; in assay [3], 7%; in assay [4], 7%.

`COC(=O)C1=C(C)N(C)C(=O)NC1c1ccsc1` (racemic): the inhibition stood at 13% in assay [1], 24% in assay [2], 22% in assay [3] and 26% in assay [4].
